In ChEMBL document CHEMBL1932952, “Synthesis and biochemical analysis of 2,2,3,3,4,4,5,5,6,6,7,7-dodecafluoro-N-hydroxy-octanediamides as inhibitors of human histone deacetylases” (Bioorg Med Chem, 2012) one finds IC50, Kd and Ratio data, which are given here for six compounds.

Assay [1] concerns the target Histone deacetylase. Put plainly: Inhibition of HDAC in human K562 cells using Boc-L-Lys(acetyl)-MCA as substrate by fluorogenic cellular assay. The format is cell-based. Put shortly:
(§1)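 K562 cells were grown in RPMI with 10% FCS, L-glutamine and gentamycin, then pelleted. Lysis in 50 mM Tris–HCl pH 8.5, 1 M NaCl, 1 mM MgCl₂, Triton X-100 (up to 5× pellet volume), 2 h at 37 °C. The diluted lysate replaces recombinant enzyme in the two-step fluorogenic trypsin-coupled assay with substrate at 20 µM final. Read-out is AMC fluorescence (ex 390, em 460 nm), giving IC50.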

Assay [2] has as its target Histone deacetylase. Briefly: Inhibition of HDAC in human K562 cells using Boc-L-Lys(trifluoroacetyl)-MCA as substrate by fluorogenic cellular assay. Type of assay: cell-based. Put shortly: as §1
The next assay addresses Histone deacetylase 1 (Homo sapiens, UniProt Q13547). Briefly: Inhibition of recombinant human HDAC1 using Boc-L-Lys(acetyl)-MCA as substrate by fluorogenic enzymatic assay.
The next assay addresses T1, Histone deacetylase 8 (Homo sapiens, UniProt Q9BY41).
T1 sequence (Q9BY41 whole entry): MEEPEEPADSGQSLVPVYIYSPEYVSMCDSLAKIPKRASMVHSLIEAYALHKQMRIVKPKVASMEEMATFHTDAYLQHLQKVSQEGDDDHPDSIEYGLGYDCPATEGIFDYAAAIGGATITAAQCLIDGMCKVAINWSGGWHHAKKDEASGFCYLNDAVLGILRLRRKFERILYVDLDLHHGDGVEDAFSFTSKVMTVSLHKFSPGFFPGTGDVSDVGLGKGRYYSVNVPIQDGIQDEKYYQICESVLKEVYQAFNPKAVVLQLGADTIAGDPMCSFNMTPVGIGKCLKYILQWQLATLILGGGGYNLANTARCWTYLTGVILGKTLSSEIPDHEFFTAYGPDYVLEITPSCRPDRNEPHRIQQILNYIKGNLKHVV
Put plainly: Inhibition of recombinant human HDAC8 using Boc-L-Lys(trifluoroacetyl)-MCA as substrate by fluorogenic enzymatic assay.

Assay [3] has as its target T2, Histone deacetylase-like amidohydrolase (Alcaligenes sp. (strain DSM 11172) (Bordetella sp. (strain FB188)), UniProt Q70I53).
T2 sequence (Q70I53 whole entry): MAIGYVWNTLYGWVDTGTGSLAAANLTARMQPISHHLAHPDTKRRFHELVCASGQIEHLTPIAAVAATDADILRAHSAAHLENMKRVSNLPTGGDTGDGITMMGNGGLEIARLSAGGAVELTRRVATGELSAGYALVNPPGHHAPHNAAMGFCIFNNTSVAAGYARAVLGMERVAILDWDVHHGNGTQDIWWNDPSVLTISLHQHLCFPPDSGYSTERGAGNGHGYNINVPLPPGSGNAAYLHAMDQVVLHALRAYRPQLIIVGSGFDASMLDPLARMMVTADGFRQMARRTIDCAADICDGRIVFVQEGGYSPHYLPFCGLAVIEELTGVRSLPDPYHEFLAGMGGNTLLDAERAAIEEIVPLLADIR
Put plainly: Inhibition of Bordetella FB188 HDAH using Boc-L-Lys(acetyl)-MCA as substrate by fluorogenic enzymatic assay.

For a further assay, the target named is T3, Histone deacetylase 7 (Homo sapiens, UniProt Q8WUI4).
T3 sequence (Q8WUI4 whole entry): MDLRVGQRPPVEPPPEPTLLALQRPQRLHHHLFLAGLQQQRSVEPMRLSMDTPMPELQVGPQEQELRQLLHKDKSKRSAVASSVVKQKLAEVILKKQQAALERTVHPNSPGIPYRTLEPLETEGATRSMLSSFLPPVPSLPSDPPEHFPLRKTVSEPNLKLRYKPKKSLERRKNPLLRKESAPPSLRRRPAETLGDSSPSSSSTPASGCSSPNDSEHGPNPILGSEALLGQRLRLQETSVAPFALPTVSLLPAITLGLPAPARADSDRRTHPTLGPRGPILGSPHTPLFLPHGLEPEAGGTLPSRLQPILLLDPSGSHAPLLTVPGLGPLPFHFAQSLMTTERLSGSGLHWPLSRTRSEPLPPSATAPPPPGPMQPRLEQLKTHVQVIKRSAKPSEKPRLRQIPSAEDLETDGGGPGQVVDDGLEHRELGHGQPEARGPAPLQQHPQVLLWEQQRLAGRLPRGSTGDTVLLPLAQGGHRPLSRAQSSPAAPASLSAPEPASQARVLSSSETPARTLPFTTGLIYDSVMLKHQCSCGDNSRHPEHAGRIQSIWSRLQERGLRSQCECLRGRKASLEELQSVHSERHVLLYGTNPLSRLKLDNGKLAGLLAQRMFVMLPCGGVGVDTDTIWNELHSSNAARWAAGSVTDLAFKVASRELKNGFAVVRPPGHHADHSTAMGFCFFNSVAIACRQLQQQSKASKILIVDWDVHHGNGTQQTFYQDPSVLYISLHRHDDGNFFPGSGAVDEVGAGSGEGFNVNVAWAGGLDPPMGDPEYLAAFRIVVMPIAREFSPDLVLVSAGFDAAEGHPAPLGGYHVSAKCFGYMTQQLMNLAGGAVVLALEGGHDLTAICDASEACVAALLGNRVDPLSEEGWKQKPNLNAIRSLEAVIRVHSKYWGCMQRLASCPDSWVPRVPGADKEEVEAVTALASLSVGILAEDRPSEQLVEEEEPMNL
Put plainly: Inhibition of recombinant human HDAC7 using Boc-L-Lys(trifluoroacetyl)-MCA as substrate by fluorogenic enzymatic assay.

Assay [4] deals with T4, Protein deacetylase HDAC6 (Homo sapiens, UniProt Q9UBN7).
T4 sequence (Q9UBN7 whole entry): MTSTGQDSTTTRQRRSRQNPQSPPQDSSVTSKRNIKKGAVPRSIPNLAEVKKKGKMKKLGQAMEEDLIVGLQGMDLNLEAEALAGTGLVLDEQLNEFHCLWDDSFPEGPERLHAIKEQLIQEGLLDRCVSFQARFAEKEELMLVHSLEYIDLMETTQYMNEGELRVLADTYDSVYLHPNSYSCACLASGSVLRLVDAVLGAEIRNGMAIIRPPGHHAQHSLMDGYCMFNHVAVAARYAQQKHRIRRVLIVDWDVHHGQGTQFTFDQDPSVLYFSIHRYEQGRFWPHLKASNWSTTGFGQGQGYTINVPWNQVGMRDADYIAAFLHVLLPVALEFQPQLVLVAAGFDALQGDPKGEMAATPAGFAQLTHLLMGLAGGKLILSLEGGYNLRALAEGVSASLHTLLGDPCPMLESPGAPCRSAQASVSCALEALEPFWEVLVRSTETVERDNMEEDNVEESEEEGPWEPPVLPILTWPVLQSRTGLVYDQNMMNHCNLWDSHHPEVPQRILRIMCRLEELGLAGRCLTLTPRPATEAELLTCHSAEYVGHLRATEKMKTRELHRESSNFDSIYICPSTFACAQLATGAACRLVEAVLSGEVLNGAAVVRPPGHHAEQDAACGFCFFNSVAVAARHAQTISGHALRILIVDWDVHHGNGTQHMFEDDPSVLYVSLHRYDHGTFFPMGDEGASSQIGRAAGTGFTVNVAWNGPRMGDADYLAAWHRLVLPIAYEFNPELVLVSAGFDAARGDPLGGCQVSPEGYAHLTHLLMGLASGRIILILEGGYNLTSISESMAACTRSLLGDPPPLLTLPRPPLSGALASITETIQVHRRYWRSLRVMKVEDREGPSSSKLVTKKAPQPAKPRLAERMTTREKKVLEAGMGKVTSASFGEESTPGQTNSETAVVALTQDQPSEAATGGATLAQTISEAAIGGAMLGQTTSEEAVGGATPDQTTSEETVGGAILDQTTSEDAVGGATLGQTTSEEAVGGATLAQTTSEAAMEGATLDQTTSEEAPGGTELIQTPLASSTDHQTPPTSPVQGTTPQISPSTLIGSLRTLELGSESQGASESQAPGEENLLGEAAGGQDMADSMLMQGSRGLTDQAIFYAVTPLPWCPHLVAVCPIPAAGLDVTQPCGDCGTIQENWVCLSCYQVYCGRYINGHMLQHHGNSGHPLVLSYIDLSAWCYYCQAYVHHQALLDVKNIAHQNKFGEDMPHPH
Briefly: Inhibition of recombinant human HDAC6 using Boc-L-Lys(acetyl)-MCA as substrate by fluorogenic enzymatic assay.

In assay [5] the target is T5, Histone deacetylase 7 (Homo sapiens) (UniProt Q8WUI4).
T5 sequence (whole entry): T3 sequence (Q8WUI4 whole entry)
Put plainly: Ratio of SAHA Kd to compound Kd for recombinant human HDAC7.

For assay [6], the target named is T6, Histone deacetylase 8 (Homo sapiens) (UniProt Q9BY41).
T6 sequence (whole entry): T1 sequence (Q9BY41 whole entry)
Put plainly: Ratio of SAHA Kd to compound Kd for recombinant human HDAC8.

Some results are limits rather than exact numbers.

Histone deacetylase 1, sequence (Q13547 whole entry): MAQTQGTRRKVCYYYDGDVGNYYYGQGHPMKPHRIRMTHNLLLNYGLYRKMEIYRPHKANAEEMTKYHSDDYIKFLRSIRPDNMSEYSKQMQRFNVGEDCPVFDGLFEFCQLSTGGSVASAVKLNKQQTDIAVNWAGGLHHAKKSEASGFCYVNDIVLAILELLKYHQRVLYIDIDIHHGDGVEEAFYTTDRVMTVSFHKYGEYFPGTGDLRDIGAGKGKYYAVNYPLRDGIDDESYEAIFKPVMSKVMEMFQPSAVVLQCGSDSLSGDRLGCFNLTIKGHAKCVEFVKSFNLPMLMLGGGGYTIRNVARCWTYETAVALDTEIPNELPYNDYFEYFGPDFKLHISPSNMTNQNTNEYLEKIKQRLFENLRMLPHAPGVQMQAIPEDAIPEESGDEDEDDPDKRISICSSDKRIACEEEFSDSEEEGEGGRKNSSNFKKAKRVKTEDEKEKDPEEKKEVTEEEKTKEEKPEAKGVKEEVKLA

In general, IC50 refers to the concentration at which inhibition is half-maximal. A low value points to greater potency in that assay. Broadly, the Kd is the concentration at which binding is half-saturated. In the case of `O=C(NO)C(F)(F)C(F)(F)C(F)(F)C(F)(F)C(F)(F)C(F)(F)C(=O)Nc1cccc2cc3ccccc3cc12`, the IC50 against Histone deacetylase [1] and at Histone deacetylase [2] was over 50 µM in each case. In addition, the Kd at Histone deacetylase 1 is 14 µM; at Histone deacetylase 8, 1.4 µM; in assay [3], 0.74 µM; on Histone deacetylase 7 it was 13 µM; in assay [4], 5.9 µM.
With `O=C(NO)C(F)(F)C(F)(F)C(F)(F)C(F)(F)C(F)(F)C(F)(F)C(=O)Nc1nc(-c2ccccc2)cs1`, the Ratio in assay [5] came to 25; in [6], 2. Besides, the IC50 against Histone deacetylase [1] turned out to be 30 µM; against Histone deacetylase [2] it was 14 µM. The Kd turned out to be 2.6 µM on Histone deacetylase 1; 1.5 µM on Histone deacetylase 8; 2.2 µM in assay [3]; 1.4 µM on Histone deacetylase 7; 5.4 µM in [4].
On to `CCc1cccc(NC(=O)C(F)(F)C(F)(F)C(F)(F)C(F)(F)C(F)(F)C(F)(F)C(=O)NO)c1`, for which the IC50 on Histone deacetylase [1] is over 50 µM; at Histone deacetylase [2], 42 µM. Moreover, the Kd on Histone deacetylase 1 worked out at 16 µM; on Histone deacetylase 8, 13 µM; in assay [3] it was 0.19 µM; at Histone deacetylase 7, 3 µM; in [4] it was 1.3 µM.
Take `O=C(NO)C(F)(F)C(F)(F)C(F)(F)C(F)(F)C(F)(F)C(F)(F)C(=O)Nc1ccc(I)cc1`: the IC50 against Histone deacetylase [1] and against Histone deacetylase [2] was over 50 µM in each case. In addition, the Kd stood at 14 µM on Histone deacetylase 1; 36 µM on Histone deacetylase 8; 0.39 µM in assay [3]; 4.1 µM at Histone deacetylase 7; 4.2 µM in assay [4].
As for `O=C(NO)C(F)(F)C(F)(F)C(F)(F)C(F)(F)C(F)(F)C(F)(F)C(=O)Nc1ccccc1`, in [5], the Ratio came to 3. Besides, the results for the IC50 at Histone deacetylase [1] and against Histone deacetylase [2] were over 50 µM and 49 µM, respectively. In addition, the Kd on Histone deacetylase 1 came out at 29 µM; at Histone deacetylase 8, 17 µM; in assay [3], 0.54 µM; on Histone deacetylase 7, 11 µM; in [4] it was 11 µM.
Consider `Cc1ccc(NC(=O)C(F)(F)C(F)(F)C(F)(F)C(F)(F)C(F)(F)C(F)(F)C(=O)NO)cc1C`, for which the IC50 against Histone deacetylase [1] and against Histone deacetylase [2] was over 50 µM throughout. In addition, the Kd was found to be 24 µM on Histone deacetylase 1; 14 µM at Histone deacetylase 8; 0.26 µM in assay [3]; 3.3 µM at Histone deacetylase 7; 24 µM in assay [4].
